Casp6 inh = caspase-6 (human) enzyme inhibition | inhibition, % at 12.5 µM | P55212 | AID 686996 | purified caspase-6, Z-VEID-R110 cleavage fluorescence | actives 0.53% (n = 350,000);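 active = mean inhibition across replicates at least about 35%, with every replicate also reaching that limit, limit read from the data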;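 also: 0% = median of neutral control wells and 100% = no fluorescence left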
FN deposition inh = fibronectin deposition inhibition; actives 0.086% (n = 350,000); AH1F fibroblasts, Alexa488-fibronectin deposition fluorescence, overnight; inhibition, % at 12.6 µM;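 active = mean inhibition across replicates of 30% or more, regardless of how many single replicates reach that level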;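 also: positive control wells lacked labelled fibronectin entirely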
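Material: AH1F fibroblast monolayer depositing Alexa488-labelled fibronectin into matrix / Amount: 10000 AH1F cells per well / Signal: fluorescence 485/525 nm / Medium: DMEM, 2% serum / Compound: single dose, pinned / Incubation: 1 h cell adhesion before compound, then overnight fibronectin incubation / Reagent: Alexa488-FN, 24 nM final / Read-out: inhibition of fibronectin deposition signal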
NSD2 HMT inh = blocks human histone methyltransferase NSD2 | NSD2 peptide methylation, AlphaScreen, 120 min | inhibition, % at 12.5 µM | actives 0.54% (n = 310,000); in the data active = inhibition above about 50%
NPR2 activator = GC-B (human) receptor activation | P20594 | HEK293-GC-B cells, CNP EC30, cGMP TR-FRET; 0% at EC30 CNP, 100% saturating CNP | activation, % at 10 µM | actives 0.11% (n = 370,000) | AID 1920062;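 active = activation at 10 µM reaching about 35% in either raw or pattern-adjusted values, limit read from the data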
CaV13 ICDI inh = Primary screen for inhibitors of IQ motif and Ca2+-dependent inactivation inhibitor domain binding in CACNA1D, Förster resonance energy transfer in living cells, … | actives 0.098% (n = 340,000) | AID 743397 | inhibition, % at 12.3 µM | HEK cells, CFP/YFP FRET ICDI-IQ, plate reader, 10 min; percent FRET-ratio fall versus neutral wells;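 active = mean replicate inhibition of at least 30% and at least 1% of replicates passing that level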;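 also: 0% = median of the neutral control wells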
GC-A act = GC-A (human) enzyme activation; HEK293 GC-A cells, cGMP TR-FRET, EC30 ANP; 0% at EC30 ANP, 100% saturating ANP; activation, % at 10 µM; actives 0.14% (n = 370,000); in the data active = activation above about 40%
* = called active by the depositor; · = no result shown; + = active, no number. Most compounds without a hit are left out; they make up all but 0.99% or so of the library.

SMILES	Casp6 inh	FN deposition inh	NSD2 HMT inh	NPR2 activator	CaV13 ICDI inh	GC-A act
O=[N+]([O-])c1cc(/C=N/NC(=S)Nc2ccccc2Cl)ccc1Cl	1	6	-6	-5	5	58*
CCCCCCSc1ccc([C@@H]2[C@H]3C(=O)N(C)C(=O)[C@H]3[C@]3(C(=O)OC)CCCCN23)cc1OC	0	31*	·	-8	-9	-3
Cc1nn(C)cc1NC(=O)C[C@H]1CC[C@@H]2[C@H](COc3ccc(NC(=O)NC(C)C)cc3C(=O)N2C)O1	-1	-6	·	·	·	·
CC1(C)Cc2c(sc3c2c(=N)n(Cc2ccco2)c(=O)n3Cc2ccc(F)cc2)CO1	·	·	1	35	·	30
CCN1CCN(C2=C(NS(=O)(=O)c3ccc(NC(C)=O)cc3)C(=O)c3ccccc3C2=O)CC1	48*	-1	26	0	-8	-1
COCC(=O)N(C)C[C@@H]1Oc2cc(-c3cccnc3)ccc2S(=O)(=O)N([C@H](C)CO)C[C@H]1C	-2	-8	·	·	·	·
O=C(O)c1ccc(N2C(=O)CC(N3CCN(c4cccc(C(F)(F)F)c4)CC3)C2=O)cc1 (stereo unspecified)	90*	15	4	1	4	4
O=C(COC(=O)CSc1nnc(-c2ccc(Cl)cc2)o1)Nc1cc(Cl)ccc1Cl	-4	·	9	-1	-7	32
CC(C)NC(=O)N(C)C[C@@H]1Oc2ccc(N)cc2CC(=O)N(C)C[C@@H]1C	·	-4	·	·	·	·
CCc1nnc(NC(=O)CSc2sc3c(O)cc(=O)[nH]c3c2C#N)s1	65*	0	·	1	-7	1
N#Cc1nc(NCC(F)F)nc(Nc2cc(F)cc(F)c2)n1	·	2	·	39*	-8	44*
C/C(CC(=O)Nc1cc(C)ccn1)=N\NC(=O)c1cccc(C)c1O	53*	-7	-2	-3	-6	0
CC(CNC(=O)c1ccc(OC2CCN(Cc3ccccn3)CC2)cc1)c1ccccc1 (stereo unspecified)	45*	-2	2	4	-2	-3
COCc1cn(CC[C@@H]2CC[C@@H](NC(=O)CCN3CCCCC3)[C@@H](CO)O2)nn1	-1	0	·	·	·	·
C[C@H](CO)N1C[C@H](C)[C@@H](CN(C)C(=O)Nc2ccccc2)Oc2ccc(NC(=O)CCC(F)(F)F)cc2CC1=O	-1	·	·	·	·	·
CC(=O)Nc1cccc(NC(=O)c2cc([N+](=O)[O-])ccc2N2CCCCC2)c1	36*	-11	1	0	-6	8
COC(=O)c1cc(-c2ccc(OC)cc2)on1	3	4	0	2	-5	30
C[C@H](CO)N1C[C@H](C)[C@@H](CN(C)C(=O)Nc2ccc(F)cc2)OCCCC[C@H](C)Oc2ccc(NS(=O)(=O)c3ccccc3)cc2C1=O	2	·	·	·	·	·
O=C(Nc1ccc2c(c1)[C@@H]1C[C@H](CC(=O)N3CCc4ccccc4C3)O[C@H](CO)[C@@H]1O2)NC1CCCC1	1	·	·	·	·	·
CCC(C)n1c(NC(=O)c2ccccc2)c(C#N)c2nc3ccccc3nc21 (stereo unspecified)	·	·	·	11	·	1
NC(=O)COC(=O)c1cccc(S(=O)(=O)N2CCN(c3ccc(F)cc3)CC2)c1	·	-4	-3	-4	-5	-10
O=S(=O)(Nc1c(S(=O)(=O)c2ccccc2)c2nc3ccccc3nc2n1C1CCCCC1)c1ccccc1	41*	-8	141*	12	-3	4
COc1ccc(Nc2c(-c3ccco3)nc3ccc(C)cn23)cc1	0	8	1	36*	0	31
CCCNC(=O)C[C@@H]1CC[C@H]2[C@@H](COc3ccc(NC(=O)c4ccc5c(c4)OCO5)cc3C(=O)N2C)O1	-2	4	·	·	·	·
C[C@@H]1CN([C@H](C)CO)C(=O)c2cc(NS(C)(=O)=O)ccc2O[C@H]1CN(C)Cc1ccc2c(c1)OCO2	-8	·	·	·	·	·
SMILES	Casp6 inh	FN deposition inh	NSD2 HMT inh	NPR2 activator	CaV13 ICDI inh	GC-A act
Cc1ccccc1NC1=C/C(=N\S(=O)(=O)c2cccs2)c2ccccc2C1=O	·	52*	44	11	-6	5
COc1cccc(S(=O)(=O)N(C)C[C@@H]2Oc3ncc(/C=C/c4ccccc4)cc3C(=O)N([C@H](C)CO)C[C@@H]2C)c1	-7	·	·	·	·	·
CC1=NOC(=O)/C1=C\c1ccc(-c2cccc(Cl)c2)o1	·	·	0	·	·	·
O=C(Cc1ccc(-n2c(=O)c3ccccc3n(Cc3ccccc3Cl)c2=O)cc1)NCC1CCCO1 (stereo unspecified)	-1	1	2	62*	-6	53*
COc1ccc2nc(-c3ccco3)c(-c3ccco3)nc2c1	47*	·	-6	·	-7	·
COc1ccc(Cn2c(=O)n(Cc3ccco3)c(=N)c3c4c(sc32)COC(C)(C)C4)cc1	·	·	8	56*	-5	56*
COCCNC(=O)[C@H]1[C@H](CO)[C@H]2Cn3c(ccc(-c4ccccc4)c3=O)[C@@H]1N2C(=O)NC(C)C	2	·	·	·	·	·
CCCNC(=O)N(C)C[C@H]1Oc2ncc(-c3cccc(C#N)c3)cc2C(=O)N([C@H](C)CO)C[C@H]1C	-3	·	·	·	·	·
O=C(Cc1csc(-c2ccccc2)n1)NCc1ccccc1F	-1	-3	-3	-6	38*	3
CC(/C=N/Nc1nc2ccccc2[nH]1)=C\c1ccccc1	36*	·	0	-14	25	-6
O=C(COC(=O)Cc1ccc(Cl)cc1)NCc1ccc2c(c1)OCO2	-2	3	8	0	-6	-2
CCN(CCCn1c(=S)[nH]c2ncccc2c1=O)c1ccccc1	·	4	2	-3	-4	-3
C/C(=N/NC(N)=S)c1cc2ccc(O)cc2oc1=O	42*	1	18	5	1	3
O=C(/C=C/c1ccco1)OCC(=O)N1CCCCC1	50*	-1	4	1	-9	1
CCC(=O)N1CC[C@@H]2[C@@H](CO)Nc3ccc(C#Cc4ccc(F)cc4)cc3[C@@H]21	6	3	·	·	·	·
CCN1CCN(C(=O)c2ccc(CS(=O)(=O)Cc3ccccc3C)o2)CC1	-1	8	9	-2	-7	3
CO[C@H]1CN(C)C(=O)c2cc(NS(C)(=O)=O)ccc2OC[C@H](C)N(C(=O)CC2CC2)C[C@H]1C	2	-1	·	·	·	·
CO[C@@H](C(=O)N(C)C[C@H]1OCc2ccccc2-c2c(n(C)c3ccccc23)C(=O)N([C@H](C)CO)C[C@H]1C)c1ccccc1	2	-13	·	·	·	·
O=C1NC(=S)S/C1=C\C=C\c1ccc([N+](=O)[O-])o1	96*	-2	·	-5	-6	-14
O=C1c2ccccc2S(=O)(=O)c2cc(N3CCC(C(=O)N4CCCCC4)CC3)ccc21	0	-2	·	8	+	6

Bioassay records: PubChem BioAssay, several laboratories
